Laboratory results reported in ChEMBL document CHEMBL2177091, “Spirocyclic sulfamides as β-secretase 1 (BACE-1) inhibitors for the treatment of Alzheimer's disease: utilization of structure based drug design, WaterMap, and CNS penetration studies to identify centrally efficacious inhibitors” (J Med Chem, 2012).

Experiments:
in vitro = conditions: human, liver microsomes
[1] = Ratio of free drug concentration in brain to free drug concentration in plasma in FVB/N mouse at 10 mg/kg, sc after 60 mins; type: ADME, organism-based; set-up: dose 10 mg/kg, route subcutaneous; conditions: brain and plasma (free concentrations), read-out: K(p,uu,brain)
How it was run: (§1)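 Mice dosed 10 mg/kg subcutaneously; plasma and brain exposures taken at 60 min. Unbound fractions determined by equilibrium dialysis.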

[2] = Intrinsic clearance in rat liver microsomes; type: ADME, Microsome; conditions: read-out: CLH
Plasma = assay: Fraction unbound in FVB/N mouse plasma at 1 uM after 6 hrs by equilibrium dialysis; type: ADME, cell-free
[3] = Ratio of drug uptake in brain to plasma in FVB/N mouse at 10 mg/kg, sc after 60 mins; type: ADME, organism-based; set-up: dose 10 mg/kg, route subcutaneous; conditions: brain and plasma, read-out: BPR
How it was run: as §1

Compound | CLint scaled (in vitro) [mL/min/kg] | Kp uu at 1 h [1] | CLint scaled [2] [mL/min/kg] | Cp(f) (Plasma) | Kp at 1 h [3]
C[C@H]1C[C@]2(CCN1Cc1ccc(O)c(Cl)c1)CN(C)S(=O)(=O)N2c1cccc(F)c1 | 173 | – | – | – | –
CC(C)Oc1cc(CN2CC[C@@]3(C[C@@H]2C)CN(C)S(=O)(=O)N3c2cccc(F)c2)ccc1O | 15.4 | 0.27 | 59.7 | 0.17 | 0.35
CC(C)Oc1cccc(CN2CC[C@@]3(C[C@@H]2C)CN(C)S(=O)(=O)N3c2cccc(F)c2)c1 | > 19 | 0.65 | > 65.5 | 0.036 | 0.97
C[C@H]1C[C@]2(CCN1Cc1ccc3[nH]ccc3c1)CN(C)S(=O)(=O)N2c1cccc(F)c1 | 175 | – | – | – | –
CCc1n[nH]c2ccc(CN3CC[C@@]4(C[C@@H]3C)CN(C)S(=O)(=O)N4c3cccc(F)c3)cc12 | 74.2 | – | – | – | –

The remaining lines, values ahead:

CLint scaled (in vitro) [mL/min/kg] | Kp uu at 1 h [1] | CLint scaled [2] [mL/min/kg] | Cp(f) (Plasma) | Kp at 1 h [3] | Compound
79.9 | – | – | – | – | CCOc1cc(CN2CC[C@@]3(C[C@@H]2C)CN(C)S(=O)(=O)N3c2cccc(F)c2)ccc1O
> 300 | – | – | – | – | CC(=O)Nc1ccc(CN2CC[C@@]3(C[C@@H]2C)CN(C)S(=O)(=O)N3c2cccc(F)c2)cc1
152 | – | – | – | – | C[C@H]1C[C@]2(CCN1Cc1ccc(O)cc1)CN(C)S(=O)(=O)N2c1cccc(F)c1
> 19 | 0.22 | > 65.5 | 0.041 | 0.67 | CC(C)Oc1cccc(CN2CC[C@]3(CNS(=O)(=O)N3c3cccc(F)c3)C[C@@H]2C)c1
